Laboratory results from ChEMBL document CHEMBL1154634, “Tea catechins inhibit hepatocyte growth factor receptor (MET kinase) activity in human colon cancer cells: kinetic and molecular docking studies” (J Med Chem, 2009).
Active and inactive are the calls of the source. The calls are words filed in the database; no cut-off is given here.

Columns and labels:
[1] = molecular target: T1, Hepatocyte growth factor receptor (Homo sapiens, UniProt P08581); experiment: Inhibition of MET kinase
In short: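 Cell-free MET kinase activity assay run over a range of inhibitor concentrations; IC50 taken as the concentration giving 50% inhibition of kinase activity; data as mean ± SD, n = 3.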

[2] = molecular target: T1, Hepatocyte growth factor receptor; experiment: Inhibition of hepatocyte growth factor-induced MET phosphorylation in human HCT116 cells at 5 uM after 30 mins by immunoblot; assay type: cell-based
In short: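 Whole-cell lysates immunoblotted for phospho-MET and total MET, with β-actin as loading control; densitometry with phospho-MET normalized to total MET.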

Mus musculus = experiment: Plasma concentration in po dosed mouse; assay type: ADME, organism-based; conditions: in vivo
Homo sapiens = experiment: Plasma concentration in po dosed human; assay type: ADME, organism-based; conditions: in vivo
[3] = molecular target: T1, Hepatocyte growth factor receptor; experiment: Inhibition of MET kinase by Dixon plot analysis
In short: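 MET kinase activity measured at several inhibitor concentrations; Dixon plot (1/V versus [I]) and Cornish-Bowden plot ([S]/V versus [I]) used to assign inhibition type; Ki derived by linear regression of the Dixon plot.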

T1 sequence (P08581 whole entry): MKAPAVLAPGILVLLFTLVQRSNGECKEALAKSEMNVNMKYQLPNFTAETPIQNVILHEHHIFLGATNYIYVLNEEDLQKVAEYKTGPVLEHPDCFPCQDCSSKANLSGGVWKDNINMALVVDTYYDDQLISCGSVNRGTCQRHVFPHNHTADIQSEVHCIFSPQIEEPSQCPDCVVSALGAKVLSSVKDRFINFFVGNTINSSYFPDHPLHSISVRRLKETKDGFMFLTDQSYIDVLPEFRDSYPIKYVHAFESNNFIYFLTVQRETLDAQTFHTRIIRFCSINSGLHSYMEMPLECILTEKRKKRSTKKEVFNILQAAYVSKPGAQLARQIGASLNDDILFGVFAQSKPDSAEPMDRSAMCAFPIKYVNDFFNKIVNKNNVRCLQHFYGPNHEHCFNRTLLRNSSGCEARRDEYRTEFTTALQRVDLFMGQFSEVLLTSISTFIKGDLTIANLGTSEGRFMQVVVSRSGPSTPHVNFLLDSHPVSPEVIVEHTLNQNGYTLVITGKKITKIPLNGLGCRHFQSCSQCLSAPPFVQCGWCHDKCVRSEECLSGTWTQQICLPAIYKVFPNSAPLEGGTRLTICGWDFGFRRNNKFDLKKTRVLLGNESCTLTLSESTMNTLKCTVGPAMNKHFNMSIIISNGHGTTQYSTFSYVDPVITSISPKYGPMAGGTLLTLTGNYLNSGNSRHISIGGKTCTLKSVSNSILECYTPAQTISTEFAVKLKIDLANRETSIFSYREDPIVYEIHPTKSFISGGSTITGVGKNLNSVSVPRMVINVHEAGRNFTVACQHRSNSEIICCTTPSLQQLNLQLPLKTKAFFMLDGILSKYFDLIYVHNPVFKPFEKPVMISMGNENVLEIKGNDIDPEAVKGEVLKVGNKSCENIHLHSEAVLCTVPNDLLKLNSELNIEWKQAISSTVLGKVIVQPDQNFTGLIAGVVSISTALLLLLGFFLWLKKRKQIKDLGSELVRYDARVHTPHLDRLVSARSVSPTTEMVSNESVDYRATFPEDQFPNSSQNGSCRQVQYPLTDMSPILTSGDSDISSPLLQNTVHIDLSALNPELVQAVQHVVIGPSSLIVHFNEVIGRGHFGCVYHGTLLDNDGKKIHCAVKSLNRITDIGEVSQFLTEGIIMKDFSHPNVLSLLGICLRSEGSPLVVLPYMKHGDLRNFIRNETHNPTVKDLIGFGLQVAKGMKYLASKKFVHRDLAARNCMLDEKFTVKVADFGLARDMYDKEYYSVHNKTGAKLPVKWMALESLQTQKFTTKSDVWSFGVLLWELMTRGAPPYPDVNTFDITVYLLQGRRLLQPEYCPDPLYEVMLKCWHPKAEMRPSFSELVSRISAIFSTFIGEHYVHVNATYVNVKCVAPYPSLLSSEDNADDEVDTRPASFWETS

SMILES	inhibition [1]	IC50 [1] [µM]	inhibition [2]	also measured
O=C(O)c1cc(O)c(O)c(O)c1	inactive			
Oc1cc(O)c2c(c1)O[C@@H](c1ccc(O)c(O)c1)[C@H](O)C2	inactive			
Oc1cc(O)c2c(c1)O[C@H](c1cc(O)c(O)c(O)c1)[C@H](O)C2	inactive			
Oc1cc(O)c2c(c1)O[C@H](c1ccc(O)c(O)c1)[C@H](O)C2	inactive			
O=C(O[C@@H]1Cc2c(O)cc(O)cc2O[C@@H]1c1ccc(O)c(O)c1)c1cc(O)c(O)c(O)c1 [EPICATECHIN GALLATE]		10	Active	
O=C(O[C@@H]1Cc2c(O)cc(O)cc2O[C@@H]1c1cc(O)c(O)c(O)c1)c1cc(O)c(O)c(O)c1 [EPIGALOCATECHIN GALLATE]		10	Active	concentration (Mus musculus): 9 µM; concentration (Homo sapiens): 7.5 µM; Ki [3]: 3.3 µM
O=C(O[C@@H]1Cc2c(O)cc(O)cc2O[C@H]1c1cc(O)c(O)c(O)c1)c1cc(O)c(O)c(O)c1 [GALLOCATECHIN GALLATE]		10	Active	
